Reference: ChEMBL document CHEMBL1153560, “In vitro activities of doripenem and six comparator drugs against 423 aerobic and anaerobic bacterial isolates from infected diabetic foot wounds” (2008)
Converted amounts (≈) assume the structure as drawn.

How the values were obtained:
Assay type in all cases: functional
[1] = test system: Anaerocolumna aminovalerica; experiment: Antibacterial activity against Clostridium aminovalericum isolated from patient with diabetic foot infection after 44 to 48 hrs by agar dilution method
How it was run: (§1)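 CLSI M11-A7 agar dilution: serial twofold drug dilutions made on the test day and added to molten agar. Spots of 10^5 CFU were applied by replicator, with drug-free control plates inoculated before and after each set. Incubation was 44 to 48 h at 37°C in an anaerobic chamber. MIC was the lowest concentration giving no growth or a marked change in growth versus controls.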

Clostridium cadaveris [2] = experiment: Antibacterial activity against Clostridium cadaveris isolated from patient with diabetic foot infection after 44 to 48 hrs by agar dilution method; how it was run: as §1
[3] = test system: Enterocloster clostridioformis; experiment: Antibacterial activity against Clostridium clostridioforme isolated from patient with diabetic foot infection after 44 to 48 hrs by agar dilution method; how it was run: as §1
[Clostridium] innocuum = Antibacterial activity against Clostridium innocuum isolated from patient with diabetic foot infection after 44 to 48 hrs by agar dilution method; how it was run: as §1
Anaerococcus tetradius = experiment: Antibacterial activity against Anaerococcus tetradius isolated from patient with diabetic foot infection after 44 to 48 hrs by agar dilution method; how it was run: as §1
[4] = test system: Peptostreptococcus anaerobius; experiment: Antibacterial activity against Peptostreptococcus anaerobius isolated from patient with diabetic foot infection after 44 to 48 hrs by agar dilution method; how it was run: as §1
Escherichia coli = experiment: Antibacterial activity against Escherichia coli isolated from patient with diabetic foot infection assessed as percent resistant isolates after 18 to 24 hrs by broth microdilution method
How it was run: (§2)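 Aerobes subcultured on Trypticase soy blood agar, then broth microdilution in cation-adjusted Mueller-Hinton broth. Trays prepared in-house with twofold dilutions and stored at −70°C. Overnight colonies suspended to about 5 × 10^5 CFU/ml final. Read after 18 to 24 h at 37°C. QC strains included S. aureus ATCC 29213 and E. coli ATCC 25922.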

Klebsiella aerogenes [5] = experiment: Antibacterial activity against Enterobacter aerogenes isolated from patient with diabetic foot infection assessed as percent resistant isolates after 18 to 24 hrs by broth microdilution method; how it was run: as §2
[6] = test system: Staphylococcus lugdunensis; experiment: Antibacterial activity against Staphylococcus lugdunensis isolated from patient with diabetic foot infection after 18 to 24 hrs by broth microdilution method
How it was run: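 Subcultured on Trypticase soy blood agar, then broth microdilution in cation-adjusted Mueller-Hinton broth. Trays were made in-house with serial twofold drug dilutions and stored at −70°C. Inoculum was colonies from overnight growth, final approximately 5 × 10^5 CFU/ml. MIC was read after 18 to 24 h at 37°C. QC strains: S. aureus ATCC 29213 and E. coli ATCC 25922.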

[7] = test system: Staphylococcus haemolyticus; experiment: Antibacterial activity against Staphylococcus haemolyticus isolated from patient with diabetic foot infection assessed as percent resistant isolates after 18 to 24 hrs by broth microdilution method
[8] = test system: Staphylococcus lugdunensis; experiment: Antibacterial activity against Staphylococcus lugdunensis isolated from patient with diabetic foot infection assessed as percent resistant isolates after 18 to 24 hrs by broth microdilution method; how it was run: as §2
Bacteroides ovatus = experiment: Antibacterial activity against Bacteroides ovatus isolated from patient with diabetic foot infection assessed as percent resistant isolates after 44 to 48 hrs by agar dilution method
How it was run: (§3)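 Agar dilution per CLSI M11-A7. Twofold drug dilutions made on the test day and added to molten agar. Replicator-applied inoculum of 10^5 CFU/spot. Drug-free control plates inoculated before and after each drug set. Incubation at 37°C for 44 to 48 h, anaerobic chamber. MIC taken as the lowest concentration giving no growth or a marked change in growth versus controls.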

Phocaeicola vulgatus = experiment: Antibacterial activity against Bacteroides vulgatus isolated from patient with diabetic foot infection after 44 to 48 hrs by agar dilution method; how it was run: as §1
Parabacteroides merdae = experiment: Antibacterial activity against Parabacteroides merdae isolated from patient with diabetic foot infection after 44 to 48 hrs by agar dilution method; how it was run: as §1
[9] = test system: Porphyromonas asaccharolytica; experiment: Antibacterial activity against Porphyromonas asaccharolyticus isolated from patient with diabetic foot infection after 44 to 48 hrs by agar dilution method; how it was run: as §1
Porphyromonas somerae = experiment: Antibacterial activity against Porphyromonas somerae isolated from patient with diabetic foot infection assessed as percent resistant isolates after 44 to 48 hrs by agar dilution method; how it was run: as §3
Prevotella bivia = experiment: Antibacterial activity against Prevotella bivia isolated from patient with diabetic foot infection assessed as percent resistant isolates after 44 to 48 hrs by agar dilution method; how it was run: as §3
Klebsiella aerogenes [10] = experiment: Antibacterial activity against Enterobacter aerogenes isolated from patient with diabetic foot infection after 18 to 24 hrs by broth microdilution method
How it was run: (§4)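 Isolates were subcultured on Trypticase soy blood agar and tested by broth microdilution in cation-adjusted Mueller-Hinton broth. In-house trays of twofold drug dilutions were stored at −70°C. Overnight colonies gave a final inoculum of about 5 × 10^5 CFU/ml. Plates were read after 18 to 24 h at 37°C.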

Enterobacter cloacae = experiment: Antibacterial activity against Enterobacter cloacae isolated from patient with diabetic foot infection after 18 to 24 hrs by broth microdilution method; how it was run: as §4
Proteus mirabilis = experiment: Antibacterial activity against Proteus mirabilis isolated from patient with diabetic foot infection after 18 to 24 hrs by broth microdilution method; how it was run: as §4
Proteus vulgaris = experiment: Antibacterial activity against Proteus vulgaris isolated from patient with diabetic foot infection after 18 to 24 hrs by broth microdilution method; how it was run: as §4
Corynebacterium striatum = experiment: Antibacterial activity against Corynebacterium striatum isolated from patient with diabetic foot infection after 48 hrs by broth microdilution method
How it was run: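 Isolates were subcultured on Trypticase soy blood agar. Broth microdilution used cation-adjusted Mueller-Hinton broth with lysed horse blood, in-house trays of twofold drug dilutions stored at −70°C. Colonies from overnight growth gave a final inoculum of about 5 × 10^5 CFU/ml. Trays were read after 18 to 24 h at 37°C, up to 48 h for some strains.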

Clostridium cadaveris [11] = experiment: Antibacterial activity against Clostridium cadaveris isolated from patient with diabetic foot infection assessed as percent resistant isolates after 44 to 48 hrs by agar dilution method; how it was run: as §3
[12] = test system: Enterocloster clostridioformis; experiment: Antibacterial activity against Clostridium clostridioforme isolated from patient with diabetic foot infection assessed as percent resistant isolates after 44 to 48 hrs by agar dilution method; how it was run: as §3
[13] = test system: Clostridium malenominatum; experiment: Antibacterial activity against Clostridium malenominatum isolated from patient with diabetic foot infection assessed as percent resistant isolates after 44 to 48 hrs by agar dilution method; how it was run: as §3
Anaerococcus vaginalis = experiment: Antibacterial activity against Anaerococcus vaginalis isolated from patient with diabetic foot infection assessed as percent resistant isolates after 44 to 48 hrs by agar dilution method; how it was run: as §3

SMILES: C[C@@H](O)[C@H]1C(=O)N2C(C(=O)O)=C(S[C@@H]3CN[C@H](C(=O)Nc4cccc(C(=O)O)c4)C3)[C@H](C)[C@H]12 [ERTAPENEM]
- MIC50 [1]: 0.25 µg/mL (≈ 0.526 µM)
- MIC90 [1]: 2 µg/mL (≈ 4.21 µM)
- MIC50 (Clostridium cadaveris [2]): 0.25 µg/mL (≈ 0.526 µM)
- MIC90 (Clostridium cadaveris [2]): 2 µg/mL (≈ 4.21 µM)
- MIC50 [3]: 0.25 µg/mL (≈ 0.526 µM)
- MIC90 [3]: 2 µg/mL (≈ 4.21 µM)
- MIC50 ([Clostridium] innocuum): 0.25 µg/mL (≈ 0.526 µM)
- MIC90 ([Clostridium] innocuum): 2 µg/mL (≈ 4.21 µM)
- MIC50 (Anaerococcus tetradius): 0.125 µg/mL (≈ 0.263 µM)
- MIC90 (Anaerococcus tetradius): 0.25 µg/mL (≈ 0.526 µM)
- MIC50 [4]: 0.25 µg/mL (≈ 0.526 µM)
- MIC90 [4]: 0.5 µg/mL (≈ 1.05 µM)
- Activity (Escherichia coli): 0%
- Activity (Klebsiella aerogenes [5]): 0%
- MIC50 [6]: 0.5 µg/mL (≈ 1.05 µM)
- MIC90 [6]: 1 µg/mL (≈ 2.1 µM)
- Activity [7]: 73%
- Activity [8]: 0%
- Activity (Bacteroides ovatus): 0%
- MIC50 (Phocaeicola vulgatus): 1 µg/mL (≈ 2.1 µM)
- MIC90 (Phocaeicola vulgatus): 2 µg/mL (≈ 4.21 µM)
- MIC50 (Parabacteroides merdae): 1 µg/mL (≈ 2.1 µM)
- MIC90 (Parabacteroides merdae): 2 µg/mL (≈ 4.21 µM)
- MIC50 [9]: ≤ 0.015 µg/mL
- MIC90 [9]: 0.06 µg/mL (≈ 0.126 µM)
- Activity (Porphyromonas somerae): 0%
- Activity (Prevotella bivia): 0%
- MIC50 (Klebsiella aerogenes [10]): 0.06 µg/mL (≈ 0.126 µM)
- MIC90 (Klebsiella aerogenes [10]): 0.5 µg/mL (≈ 1.05 µM)
- MIC50 (Enterobacter cloacae): 0.06 µg/mL (≈ 0.126 µM)
- MIC90 (Enterobacter cloacae): 0.5 µg/mL (≈ 1.05 µM)
- MIC50 (Proteus mirabilis): ≤ 0.015 µg/mL
- MIC90 (Proteus mirabilis): 0.25 µg/mL (≈ 0.526 µM)
- MIC50 (Proteus vulgaris): ≤ 0.015 µg/mL
- MIC90 (Proteus vulgaris): 0.25 µg/mL (≈ 0.526 µM)
- MIC50 (Corynebacterium striatum): 0.5 µg/mL (≈ 1.05 µM)
- MIC90 (Corynebacterium striatum): 1 µg/mL (≈ 2.1 µM)
- Activity (Clostridium cadaveris [11]): 0%
- Activity [12]: 0%
- Activity [13]: 0%
- Activity (Anaerococcus vaginalis): 0%
